≈ marks a conversion by molar mass, not a printed value.
Tests used:
[1] = biological target: 3',5'-cyclic-AMP phosphodiesterase 4A (Homo sapiens, UniProt P27815); test: Inhibition of human full length PDE4A4 expressed in baculovirus infected sf21 cells
[2] = Aqueous solubility of the compound at pH 7.4; settings: buffer
[3] = Intrinsic clearance in rat liver microsomes; type: ADME, Microsome; settings: read-out: CLH
[4] = biological target: High affinity 3',5'-cyclic-AMP phosphodiesterase 7A (Homo sapiens, UniProt Q13946); test: Inhibition of human full length PDE7A1 expressed in baculovirus infected sf21 cells
Mustela putorius furo [5] = test: Toxicity in po dosed ferret assessed as first emetic dose by measuring occurrence of vomiting episode after 6 hrs; type: organism-based; settings: in vivo
Procedure, shortened: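 Ferrets were given oral doses and watched for 6 h after administration for a vomiting episode; the first emetic dose was reported in mg/kg.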

serum albumin = serum albumin (Homo sapiens, UniProt P02768); test: Binding affinity to human serum albumin; type: ADME; settings: read-out: PB (converted)
Mustela putorius furo [6] = test: Inhibition of LPS-induced neutrophilia in ferret COPD model BAL-fluid at 10 mg/kg, po; type: functional
Mustela putorius furo [7] = test: Inhibition of LPS-induced neutrophilia in ferret COPD model BAL-fluid at 0.1 mg/kg, po; type: functional
Procedure, shortened: (§1)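 Ferrets challenged by LPS inhalation, with compound given orally. Read-out is the change in neutrophil count in bronchoalveolar lavage fluid, expressed as percentage inhibition.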

Mustela putorius furo [8] = test: Inhibition of LPS-induced neutrophilia in ferret COPD model BAL-fluid at 0.01 mg/kg, po; type: functional; procedure, shortened: as §1
PBMC = test: Inhibition of TNFalpha production in human PBMC; type: functional, cell-based
Blood = test: Inhibition of TNFalpha production in human whole blood; type: functional, tissue-based
Rattus norvegicus = test: Inhibition of LPS-induced neutrophil accumulation in rat lung at 0.1 mg/kg, po; type: functional
[9] = Intrinsic clearance in human liver microsomes; type: ADME, Microsome; settings: read-out: CLH
hERG (KCNH2) = hERG (KCNH2) (Homo sapiens, UniProt Q12809); test: Inhibition of human ERG at 10 uM
Procedure, shortened: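 hERG measured in a binding assay, reported as percent inhibition at 10 µM.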

[10] = Intrinsic clearance in dog liver microsomes; type: ADME, Canis lupus familiaris, Microsome; settings: read-out: CLH
[11] = Cmax in rat at 3 mg/kg, po; type: ADME, organism-based; set-up: dose 3 mg/kg, route oral; settings: in vivo
[12] = Volume of distribution in rat at 3 mg/kg; type: ADME, organism-based; set-up: dose 3 mg/kg; settings: in vivo
[13] = Half life in rat at 3 mg/kg, iv; type: ADME, organism-based; set-up: dose 3 mg/kg, route intravenous; settings: in vivo
[14] = Oral bioavailability in rat; type: ADME, organism-based; settings: in vivo
[15] = Clearance in rat at 3 mg/kg, iv; type: ADME, organism-based; set-up: dose 3 mg/kg, route intravenous; settings: in vivo
[16] = Inhibition of bovine retina PDE6; set-up: species or system Bos taurus
[17] = biological target: cAMP and cAMP-inhibited cGMP 3',5'-cyclic phosphodiesterase 10A (Homo sapiens, UniProt Q9Y233); test: Inhibition of human recombinant PDE10A
[18] = biological target: Dual 3',5'-cyclic-AMP and -GMP phosphodiesterase 11A (Homo sapiens, UniProt Q9HCR9); test: Inhibition of human recombinant PDE11A
[19] = biological target: High affinity cAMP-specific and IBMX-insensitive 3',5'-cyclic phosphodiesterase 8A (Homo sapiens, UniProt O60658); test: Inhibition of human recombinant PDE8A
[20] = biological target: High affinity cGMP-specific 3',5'-cyclic phosphodiesterase 9A (Homo sapiens, UniProt O76083); test: Inhibition of human recombinant PDE9A
[21] = biological target: cGMP-specific 3',5'-cyclic phosphodiesterase (Homo sapiens, UniProt O76074); test: Inhibition of human recombinant PDE5A
[22] = biological target: cGMP-inhibited 3',5'-cyclic phosphodiesterase 3A (Homo sapiens, UniProt Q14432); test: Inhibition of human recombinant PDE3A
[23] = biological target: cGMP-dependent 3',5'-cyclic phosphodiesterase (Homo sapiens, UniProt O00408); test: Inhibition of human recombinant PDE2A
[24] = biological target: Dual specificity calcium/calmodulin-dependent 3',5'-cyclic nucleotide phosphodiesterase 1B (Homo sapiens, UniProt Q01064); test: Inhibition of human recombinant PDE1B
[25] = biological target: 3',5'-cyclic-AMP phosphodiesterase 4B (Homo sapiens, UniProt Q07343); test: Inhibition of full length PDE4B1 (unknown origin)
[26] = biological target: 3',5'-cyclic-AMP phosphodiesterase 4D (Rattus norvegicus, UniProt P14270); test: Inhibition of rat PDE4D3
[27] = Inhibition of CYP3A4D (unknown origin); type: ADME, Homo sapiens
[28] = Inhibition of CYP3A4Q (unknown origin); type: ADME, Homo sapiens
Cytochrome P450 2D6 = Cytochrome P450 2D6 (Homo sapiens, UniProt P10635); test: Inhibition of CYP2D6 (unknown origin); type: ADME
[29] = Inhibition of CYP3A4B (unknown origin); type: ADME, Homo sapiens
Cytochrome P450 2A6 = Cytochrome P450 2A6 (Homo sapiens, UniProt P11509); test: Inhibition of CYP2A6 (unknown origin); type: ADME
Cytochrome P450 2C9 = Cytochrome P450 2C9 (Homo sapiens, UniProt P11712); test: Inhibition of CYP2C9 (unknown origin); type: ADME
Cytochrome P450 2C19 = Cytochrome P450 2C19 (Homo sapiens, UniProt P33261); test: Inhibition of CYP2C19 (unknown origin); type: ADME
Cytochrome P450 1A1 = Cytochrome P450 1A1 (Homo sapiens, UniProt P04798); test: Inhibition of CYP1A1 (unknown origin); type: ADME
Cytochrome P450 1A2 = Cytochrome P450 1A2 (Homo sapiens, UniProt P05177); test: Inhibition of CYP1A2 (unknown origin); type: ADME
[30] = Inhibition of cytochrome P450 (unknown origin); type: ADME; settings: human
Homo sapiens = species: Homo sapiens; test: Selectivity ratio of IC50 for human full length PDE7A1 to IC50 for human full length PDE4A4
[31] = biological target: Voltage-gated inwardly rectifying potassium channel KCNH2 (Homo sapiens, UniProt Q12809); test: Inhibition of human ERG
Procedure, shortened: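 hERG was tested in a binding-format assay as percent inhibition at a single test concentration of 10 µM.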

Chain of High affinity 3',5'-cyclic-AMP phosphodiesterase 7A (Q13946 whole entry): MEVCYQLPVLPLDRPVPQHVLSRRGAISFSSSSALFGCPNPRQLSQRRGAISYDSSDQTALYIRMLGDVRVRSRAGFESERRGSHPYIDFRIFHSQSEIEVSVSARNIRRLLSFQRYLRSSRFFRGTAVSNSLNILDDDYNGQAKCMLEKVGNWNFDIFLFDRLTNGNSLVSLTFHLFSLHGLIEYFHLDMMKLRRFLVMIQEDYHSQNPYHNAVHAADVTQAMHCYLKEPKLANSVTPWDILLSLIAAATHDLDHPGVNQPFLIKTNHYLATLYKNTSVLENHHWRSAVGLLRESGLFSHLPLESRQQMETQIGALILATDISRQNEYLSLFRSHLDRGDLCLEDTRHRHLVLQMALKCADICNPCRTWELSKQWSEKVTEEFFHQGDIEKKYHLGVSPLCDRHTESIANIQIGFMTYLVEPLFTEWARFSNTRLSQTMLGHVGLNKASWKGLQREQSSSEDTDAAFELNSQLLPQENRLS
Chain of 3',5'-cyclic-AMP phosphodiesterase 4A (P27815 whole entry): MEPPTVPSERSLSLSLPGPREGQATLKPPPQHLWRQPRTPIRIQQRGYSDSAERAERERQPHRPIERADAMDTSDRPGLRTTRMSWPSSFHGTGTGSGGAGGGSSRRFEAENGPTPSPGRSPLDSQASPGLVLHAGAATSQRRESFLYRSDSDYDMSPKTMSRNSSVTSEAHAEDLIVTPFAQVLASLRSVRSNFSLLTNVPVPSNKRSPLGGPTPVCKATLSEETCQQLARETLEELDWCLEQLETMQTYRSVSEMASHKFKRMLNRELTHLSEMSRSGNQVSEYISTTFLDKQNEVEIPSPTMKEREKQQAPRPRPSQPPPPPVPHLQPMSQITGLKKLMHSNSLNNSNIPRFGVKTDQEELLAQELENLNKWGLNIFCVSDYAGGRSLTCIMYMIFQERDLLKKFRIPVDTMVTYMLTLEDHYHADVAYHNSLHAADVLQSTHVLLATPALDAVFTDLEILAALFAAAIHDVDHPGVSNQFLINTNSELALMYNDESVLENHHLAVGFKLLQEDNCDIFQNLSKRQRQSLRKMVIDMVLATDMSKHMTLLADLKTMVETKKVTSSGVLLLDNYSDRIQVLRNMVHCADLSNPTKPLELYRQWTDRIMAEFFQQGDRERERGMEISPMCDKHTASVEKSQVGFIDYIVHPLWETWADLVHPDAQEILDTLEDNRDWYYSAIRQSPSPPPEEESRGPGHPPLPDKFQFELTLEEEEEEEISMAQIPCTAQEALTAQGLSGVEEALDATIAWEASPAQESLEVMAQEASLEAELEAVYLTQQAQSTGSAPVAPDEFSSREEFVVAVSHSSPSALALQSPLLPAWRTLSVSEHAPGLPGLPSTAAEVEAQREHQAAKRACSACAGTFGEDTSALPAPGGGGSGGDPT
Chain of Voltage-gated inwardly rectifying potassium channel KCNH2 (Q12809 whole entry): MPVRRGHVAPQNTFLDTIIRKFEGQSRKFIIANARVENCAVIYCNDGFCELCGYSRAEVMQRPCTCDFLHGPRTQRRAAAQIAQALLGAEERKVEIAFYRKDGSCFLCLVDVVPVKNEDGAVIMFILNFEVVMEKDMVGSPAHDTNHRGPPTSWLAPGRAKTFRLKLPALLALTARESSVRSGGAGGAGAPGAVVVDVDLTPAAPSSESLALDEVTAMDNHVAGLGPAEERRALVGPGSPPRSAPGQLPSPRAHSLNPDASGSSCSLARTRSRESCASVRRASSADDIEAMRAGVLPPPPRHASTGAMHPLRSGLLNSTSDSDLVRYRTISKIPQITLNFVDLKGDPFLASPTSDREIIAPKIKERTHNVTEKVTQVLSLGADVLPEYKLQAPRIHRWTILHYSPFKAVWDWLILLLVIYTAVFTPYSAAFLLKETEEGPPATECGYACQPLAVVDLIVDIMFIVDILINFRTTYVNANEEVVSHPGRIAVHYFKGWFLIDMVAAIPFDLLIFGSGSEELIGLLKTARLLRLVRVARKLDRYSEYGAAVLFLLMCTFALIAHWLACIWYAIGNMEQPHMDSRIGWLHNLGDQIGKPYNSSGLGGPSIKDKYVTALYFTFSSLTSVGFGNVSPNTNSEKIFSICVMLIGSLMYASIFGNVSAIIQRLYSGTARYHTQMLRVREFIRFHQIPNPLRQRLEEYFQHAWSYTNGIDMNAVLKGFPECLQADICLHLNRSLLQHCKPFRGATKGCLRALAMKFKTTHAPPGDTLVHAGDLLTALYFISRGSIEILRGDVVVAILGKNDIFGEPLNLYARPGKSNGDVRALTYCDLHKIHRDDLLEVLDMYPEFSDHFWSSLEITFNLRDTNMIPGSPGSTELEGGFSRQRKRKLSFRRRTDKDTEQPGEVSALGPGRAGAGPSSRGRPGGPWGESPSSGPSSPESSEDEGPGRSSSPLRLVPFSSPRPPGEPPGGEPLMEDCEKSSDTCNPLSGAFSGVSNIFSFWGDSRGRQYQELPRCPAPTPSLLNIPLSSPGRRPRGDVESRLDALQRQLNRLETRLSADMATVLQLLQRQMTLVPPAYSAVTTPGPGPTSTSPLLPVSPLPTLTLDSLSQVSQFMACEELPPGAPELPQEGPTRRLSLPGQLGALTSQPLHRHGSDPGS
Chain of serum albumin (P02768 whole entry): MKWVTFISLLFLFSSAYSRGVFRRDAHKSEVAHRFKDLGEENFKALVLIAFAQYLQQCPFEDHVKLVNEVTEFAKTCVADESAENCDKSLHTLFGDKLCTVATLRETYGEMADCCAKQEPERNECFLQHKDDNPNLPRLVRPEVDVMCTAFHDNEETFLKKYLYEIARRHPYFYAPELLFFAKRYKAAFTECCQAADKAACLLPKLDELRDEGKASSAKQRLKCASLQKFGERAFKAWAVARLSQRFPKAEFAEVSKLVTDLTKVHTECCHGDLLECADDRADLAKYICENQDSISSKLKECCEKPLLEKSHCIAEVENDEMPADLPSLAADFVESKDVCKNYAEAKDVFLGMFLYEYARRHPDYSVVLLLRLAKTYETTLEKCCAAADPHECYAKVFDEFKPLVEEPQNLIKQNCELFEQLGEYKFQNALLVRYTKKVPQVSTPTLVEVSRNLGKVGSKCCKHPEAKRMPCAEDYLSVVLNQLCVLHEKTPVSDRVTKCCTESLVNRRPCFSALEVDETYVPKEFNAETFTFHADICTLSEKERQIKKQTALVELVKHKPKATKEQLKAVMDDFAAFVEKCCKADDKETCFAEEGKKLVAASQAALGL
Chain of Cytochrome P450 2A6 (P11509 whole entry): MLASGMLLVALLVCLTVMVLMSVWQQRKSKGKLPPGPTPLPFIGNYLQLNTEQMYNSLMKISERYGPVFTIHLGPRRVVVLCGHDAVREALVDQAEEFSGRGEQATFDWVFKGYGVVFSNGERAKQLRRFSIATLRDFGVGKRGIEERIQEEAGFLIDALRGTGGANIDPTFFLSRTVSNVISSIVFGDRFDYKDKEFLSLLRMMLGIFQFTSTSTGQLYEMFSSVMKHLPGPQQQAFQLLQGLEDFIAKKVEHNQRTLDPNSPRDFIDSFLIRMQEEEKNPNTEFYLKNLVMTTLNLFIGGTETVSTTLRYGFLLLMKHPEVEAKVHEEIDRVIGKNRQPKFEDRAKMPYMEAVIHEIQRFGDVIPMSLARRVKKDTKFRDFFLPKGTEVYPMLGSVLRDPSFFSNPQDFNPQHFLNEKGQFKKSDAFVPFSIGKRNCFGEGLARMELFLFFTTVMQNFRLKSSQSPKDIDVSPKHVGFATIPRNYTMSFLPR
Chain of High affinity cGMP-specific 3',5'-cyclic phosphodiesterase 9A (O76083 whole entry): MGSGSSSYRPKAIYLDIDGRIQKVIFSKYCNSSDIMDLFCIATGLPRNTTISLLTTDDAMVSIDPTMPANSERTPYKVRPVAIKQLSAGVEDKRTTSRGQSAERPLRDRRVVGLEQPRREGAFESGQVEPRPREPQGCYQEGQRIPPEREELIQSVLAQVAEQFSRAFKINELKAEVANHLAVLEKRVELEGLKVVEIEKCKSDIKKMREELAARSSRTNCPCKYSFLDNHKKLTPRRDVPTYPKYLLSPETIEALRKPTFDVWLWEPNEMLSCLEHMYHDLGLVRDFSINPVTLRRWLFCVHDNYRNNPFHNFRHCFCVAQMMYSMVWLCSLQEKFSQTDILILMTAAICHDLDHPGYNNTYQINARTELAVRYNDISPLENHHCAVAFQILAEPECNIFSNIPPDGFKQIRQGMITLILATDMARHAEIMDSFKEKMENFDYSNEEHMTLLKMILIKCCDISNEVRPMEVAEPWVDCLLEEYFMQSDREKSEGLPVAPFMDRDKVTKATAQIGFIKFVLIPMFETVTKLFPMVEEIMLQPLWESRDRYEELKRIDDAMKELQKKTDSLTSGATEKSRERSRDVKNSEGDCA
Chain of 3',5'-cyclic-AMP phosphodiesterase 4D (P14270 whole entry): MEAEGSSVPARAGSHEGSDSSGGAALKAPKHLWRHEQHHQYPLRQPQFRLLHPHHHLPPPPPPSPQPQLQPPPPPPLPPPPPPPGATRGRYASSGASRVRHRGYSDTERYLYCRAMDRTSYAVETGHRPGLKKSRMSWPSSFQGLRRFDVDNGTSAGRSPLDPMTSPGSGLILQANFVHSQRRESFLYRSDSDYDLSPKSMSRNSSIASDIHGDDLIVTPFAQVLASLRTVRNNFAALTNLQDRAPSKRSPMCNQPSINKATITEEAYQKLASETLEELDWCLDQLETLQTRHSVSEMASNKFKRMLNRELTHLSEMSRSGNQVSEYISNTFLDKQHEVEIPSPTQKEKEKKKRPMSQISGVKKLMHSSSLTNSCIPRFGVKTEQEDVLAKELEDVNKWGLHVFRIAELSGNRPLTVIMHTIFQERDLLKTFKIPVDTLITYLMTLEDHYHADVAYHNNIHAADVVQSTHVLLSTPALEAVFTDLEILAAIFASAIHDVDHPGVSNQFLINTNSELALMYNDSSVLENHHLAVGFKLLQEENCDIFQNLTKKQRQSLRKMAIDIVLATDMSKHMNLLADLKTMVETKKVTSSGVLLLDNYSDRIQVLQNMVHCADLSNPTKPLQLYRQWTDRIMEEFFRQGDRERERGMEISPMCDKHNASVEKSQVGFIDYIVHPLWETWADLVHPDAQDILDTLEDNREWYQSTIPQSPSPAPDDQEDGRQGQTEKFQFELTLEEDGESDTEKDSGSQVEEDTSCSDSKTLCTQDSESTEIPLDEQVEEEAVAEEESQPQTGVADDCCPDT

## CCNc1nc(Cl)nc(NC2(C#N)CCCCC2)n1
[1]
  IC50: 232 nM

## CCCC(C#N)(CC)Nc1nc(NC)nc(-n2cncn2)n1 (racemic)
[2]
  solubility: 76 µg/mL (≈ 252 µM)
[3]
  CLint scaled: 29 mL/min/kg
[1]
  IC50: 1.1 nM

## N#CC1(Nc2nc(Cl)nc(NC3CC3)n2)CCCCC1
[1]
  IC50: 126 nM

## CNc1nc(NC2(C#N)CCCCC2)nc(N(C)C)n1
[3]
  CLint scaled: 276 mL/min/kg
[4]
  IC50: > 5000 nM
[1]
  IC50: 18 nM

## COc1ccc([C@]2(C#N)CC[C@@H](C(=O)O)CC2)cc1OC1CCCC1 [CILOMILAST]
Mustela putorius furo [5]
  Activity: 1 mg/kg
Serum albumin
  fraction unbound: 0.09
Mustela putorius furo [6]
  inhibition in vivo at 10 mg/kg: 35%
[2]
  solubility: 17 µg/mL (≈ 49.5 µM)

## C#CC(CC)(CC)Nc1nc(NC)nc(-n2cncn2)n1
[3]
  CLint scaled: 22 mL/min/kg
[1]
  IC50: 2.7 nM

## CNc1nc(NC2(C#N)CCCCC2)nc(C2CC2)n1
[3]
  CLint scaled: 276 mL/min/kg
[4]
  IC50: 539 nM
[1]
  IC50: 19 nM

## CN(C)c1nc(Cl)nc(NC2(C#N)CCCCC2)n1
[1]
  IC50: 668 nM

## CNc1nc(NC2CCCC2)nc(NC2(C#N)CCCCC2)n1
[4]
  IC50: > 5000 nM
[1]
  IC50: 59 nM

## CCC(C)(C#N)Nc1nc(NC)nc(-n2cncn2)n1 (racemic)
[2]
  solubility: 50 µg/mL (≈ 183 µM)
[3]
  CLint scaled: 32 mL/min/kg
[1]
  IC50: 2.4 nM

## CCC(C#N)(CC)Nc1nc(NC)nc(-n2cncn2)n1
Mustela putorius furo [5]
  Activity: 3 mg/kg
Serum albumin
  fraction unbound: 0.49
Mustela putorius furo [7]
  inhibition in vivo at 0.1 mg/kg: 66%
Mustela putorius furo [8]
  inhibition in vivo at 0.01 mg/kg: 33%
PBMC
  IC50: 22 nM
Blood
  IC50: 55 nM
Rattus norvegicus
  inhibition in vivo at 0.1 mg/kg: 41%
[9]
  CLint scaled: < 1 mL/min/kg
hERG (KCNH2)
  inhibition at 10 µM: 6%
[10]
  CLint scaled: < 1 mL/min/kg
[11]
  Cmax: 669 ng/mL
[12]
  Vd: 0.5 L/kg
[13]
  half-life: 1.7 h
[14]
  bioavailability: 41%
[15]
  clearance: 3.3 mL/min/kg
[16]
  IC50: > 1000 nM
[17]
  IC50: > 1000 nM
[18]
  IC50: > 1000 nM
[19]
  IC50: > 1000 nM
[20]
  IC50: > 1000 nM
[21]
  IC50: > 1000 nM
[22]
  IC50: > 1000 nM
[23]
  IC50: > 1000 nM
[24]
  IC50: > 1000 nM
[25]
  IC50: 0.87 nM
[26]
  IC50: 1.18 nM
[27]
  IC50: > 10000 nM
[28]
  IC50: > 10000 nM
Cytochrome P450 2D6
  IC50: > 10000 nM
[29]
  IC50: > 10000 nM
Cytochrome P450 2A6
  IC50: > 10000 nM
Cytochrome P450 2C9
  IC50: > 10000 nM
Cytochrome P450 2C19
  IC50: > 10000 nM
Cytochrome P450 1A1
  IC50: > 10000 nM
Cytochrome P450 1A2
  IC50: > 10000 nM
[2]
  solubility: 165 µg/mL (≈ 574 µM)
[3]
  CLint scaled: 26 mL/min/kg
[1]
  IC50: 0.81 nM

## CNc1nc(NC2(C#N)CCCC(C)C2)nc(-n2cncn2)n1 (mixture of isomers)
[3]
  CLint scaled: 96 mL/min/kg
[1]
  IC50: 0.2 nM

## CNc1nc(Cl)nc(NC2(C#N)CCCCC2)n1
[3]
  CLint scaled: 867 mL/min/kg
[4]
  IC50: 1070 nM
[1]
  IC50: 40 nM

## CNc1nc(NC2(C#N)CCCCC2)nc(SC)n1
[3]
  CLint scaled: 579 mL/min/kg
[4]
  IC50: 46 nM
[1]
  IC50: 4.4 nM

## CNc1nc(NC2(C#N)CCCCC2)nc(-n2cncn2)n1
[2]
  solubility: 11 µg/mL (≈ 36.7 µM)
[30]
  inhibition (INH): Not Active
Homo sapiens
  Ratio IC50: > 1000
[31]
  inhibition (INH): Not Active
[3]
  CLint scaled: 52 mL/min/kg
[4]
  IC50: > 5000 nM
[1]
  IC50: 1.7 nM

## CNc1nc(NC2(C#N)CCCCC2)nc(-n2cnc(C)n2)n1
[3]
  CLint scaled: > 276 mL/min/kg
[4]
  IC50: > 5000 nM
[1]
  IC50: 1 nM

## CCCC(C#N)(CCC)Nc1nc(NC)nc(-n2cncn2)n1
[3]
  CLint scaled: 32 mL/min/kg
[1]
  IC50: 6.5 nM

## CCC(C#N)(CC)Nc1nc(Cl)nc(NC)n1
[1]
  IC50: 87 nM

## CNc1nc(NC2(C#N)CCCCCC2)nc(-n2cncn2)n1
[2]
  solubility: 9 µg/mL (≈ 28.7 µM)
[3]
  CLint scaled: 276 mL/min/kg
[1]
  IC50: 0.42 nM

## CNc1nc(NC2(C#N)CCC(C)CC2)nc(-n2cncn2)n1 (mixture of isomers)
[3]
  CLint scaled: 37 mL/min/kg
[1]
  IC50: 1.6 nM

## CNc1nc(NC2(C#N)CCCCC2)nc(-n2cnc(C#N)n2)n1
[3]
  CLint scaled: 210 mL/min/kg
[4]
  IC50: > 5000 nM
[1]
  IC50: 4.9 nM

## CNc1nc(NC2(C#N)CCCC2)nc(-n2cncn2)n1
[2]
  solubility: 165 µg/mL (≈ 578 µM)
[3]
  CLint scaled: 43 mL/min/kg
[1]
  IC50: 1.4 nM

## CNc1nc(Cl)nc(NC2CCCCC2)n1
[1]
  IC50: 104 nM

## CNc1nc(NC2(C#N)CCCCC2)nc(-n2ccnc2)n1
[30]
  inhibition (INH): Not Active
[31]
  inhibition (INH): Not Active
[3]
  CLint scaled: 52 mL/min/kg
[4]
  IC50: 1050 nM
[1]
  IC50: 6.6 nM
